The test system of one data set is DuPro. The data set can be described thus: Growth inhibitory effect was assessed against the human prostate tumor cell line DuPro using MTT assay. Type of data set: functional. The conditions noted are these: read-out: ID50 (the source's name). In a few lines:
(§1)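 Cells seeded at 500 per well and incubated overnight at 37 °C in humidified 95% air/5% CO2, then exposed to serially diluted drug for 6 days, each concentration in quadruplicate, with buffer controls. MTT (5 mg/mL solution) added for 4 h at 37 °C; lysed overnight at 37 °C in SDS/DMF buffer, pH 4.8; absorbance at 570 nm. ID50 is the concentration giving 50% growth inhibition.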
(Formazan colour is commonly taken as a measure of viable cells.)

For the next data set, the system named is DU-145. Briefly: Growth inhibitory effect was assessed against the human prostate tumor cell line Du-145 using MTT assay. It is filed as functional. The conditions noted are these: read-out: ID50 (the source's name). In a few lines: as §1
Data set [1] has as its system Mus musculus. The data set can be described thus: Toxicity studies on male athymic NCr-nu mice administered ip daily for 5 consecutive days then rested for 10 days, and a second cycle of treatment also followed the q1d x 5 schedule; Death of all treated mice. It is filed as organism-based. Conditions: in vivo, 240 h.
For another data set, the system named is PC-3. Briefly: Growth inhibitory effect was assessed against the human prostate tumor cell line PC-3 using MTT assay. Type of data set: functional. The conditions noted are these: read-out: ID50 (the source's name). In a few lines:
as §1

For data set [2], the system named is Mus musculus. The data set can be described thus: Toxicity studies on male athymic NCr-nu mice administered ip daily for 5 consecutive days then rested for 10 days, and a second cycle of treatment also followed the q1d x 5 schedule; Two treatment-related deaths out of three animals. Type of data set: organism-based. The conditions noted are these: in vivo, 240 h.

The test system of data set [3] is Mus musculus. The data set can be described thus: Toxicity studies on male athymic NCr-nu mice administered ip daily for 5 consecutive days then rested for 10 days, and a second cycle of treatment also followed the q1d x 5 schedule; Death of all three mice. Type of data set: organism-based. The conditions noted are these: in vivo, 240 h.
The subject of data set [4] is Mus musculus. The data set can be described thus: (§2) Toxicity studies on male athymic NCr-nu mice administered ip daily for 5 consecutive days then rested for 10 days, and a second cycle of treatment also followed the q1d x 5 schedule. Type of data set: organism-based. Conditions: in vivo, 240 h.
The nature of data set [5]: as §2. It is filed as organism-based. Conditions: mouse, in vivo, read-out: Lethality.

5 compounds from ChEMBL document CHEMBL1136801, “Cyclopropane-containing polyamine analogues are efficient growth inhibitors of a human prostate tumor xenograft in nude mice” (J Med Chem, 2003) can be followed below.

`CCNCC1CC1CNCC1CC1CNCC1CC1CNCC.Cl` (stereo not given): the values for the IC50 with DuPro, in the data set with DU-145 and in the data set with PC-3 were 630 nM, 80 nM and greater than 31500 nM, respectively. In the data set with Mus musculus [1], this compound displayed a Lethal dose of 75 mg/kg.

With `CCNCCCCNCC1CC1CNCCCCNCC1CC1CNCCCCNCC.Cl` (stereo not given), the IC50 in the data set on DuPro was 380 nM; in the data set on DU-145, 120 nM; with PC-3, greater than 31200 nM. Moreover, in the data set on Mus musculus [2], the Lethal dose came to 25 mg/kg.

Take `CCNCC1CC1CNCCCCNCC1CC1CNCC.Cl` (stereo not given): the IC50 with DuPro is 260 nM; in the data set on DU-145, 60 nM; with PC-3 it was greater than 31200 nM. The Lethal dose with Mus musculus [3] came to 75 mg/kg.

Take `CCNCCCCNCC1CC1CNCCCCNCCCCNCC1CC1CNCCCCNCCCCNCC1CC1CNCCCCNCC.Cl` (stereo not given): the results for the IC50 in the data set with DuPro, in the data set with DU-145 and in the data set with PC-3 were 200 nM, 220 nM and 300 nM, respectively. In addition, in the data set on Mus musculus [4], the Lethal dose was 25 mg/kg.

Consider `CCNCCCCNCCCCNCCCCNCCCCNCC1CC1CNCCCCNCCCCNCCCCNCCCCNCC` (stereo not given), for which the values for the IC50 in the data set with DuPro, in the data set with DU-145 and in the data set with PC-3 were 340 nM, 200 nM and 400 nM, respectively. In addition, the mortality at 240 h in data set [5] is 100%.
